In ChEMBL document CHEMBL4002581, “Versiquinazolines A-K, Fumiquinazoline-Type Alkaloids from the Gorgonian-Derived Fungus Aspergillus versicolor LZD-14-1” (J Nat Prod, 2016):

Key:
[1] = tested on: A2780; assay: Cytotoxicity against human A2780 cells by MTT assay; assay type: functional, cell-based
Outline: (§1)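 Tetrazolium-based colorimetric (MTT) read-out of tumour-cell viability, run on A549 and A2780 lines.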

[2] = tested on: A549; assay: Cytotoxicity against human A549 cells by MTT assay; assay type: functional, cell-based; outline: as §1
[3] = species on record: Homo sapiens; assay: Inhibition of thioredoxin reductase (unknown origin) at 50 uM measured after 5 mins by DTNB reduction assay relative to control
Outline: (§2)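 TrxR inhibition was screened at 50 μM as % inhibition, and IC50 values are reported in μM. Curcumin was run as positive control. The procedure follows a previously described method.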

[4] = Inhibition of thioredoxin reductase (unknown origin) measured after 5 mins by DTNB reduction assay; design: species or system Homo sapiens; outline: as §2

Compound | inhibition [3] [%] | IC50 [4] [µM] | IC50 [1] [µM] | IC50 [2] [µM]
COC(=O)[C@@H]1C[C@]2(O)c3ccccc3N3C(=O)C4(CC4)N([C@@H](OC)c4nc5ccccc5c(=O)n41)[C@H]32 | 83 | 13 | > 50 | > 50
C=CC(C)(C)[C@@]12C=C(OC)C(=O)N3[C@@H](C)C(=O)N[C@]31N(O)c1ccccc12 | 76 | 13 | > 50 | > 50
O=C1NCc2nc3c(O)cccc3c(=O)n2[C@H]1Cc1c[nH]c2ccccc12 | 55 |  | > 50 | > 50
O=C1NCc2nc3ccccc3c(=O)n2[C@H]1C[C@]1(O)c2ccccc2N2C(=O)C3(CC3)N[C@H]21 | 28 |  | > 50 | > 50
O=C1NCc2nc3ccccc3c(=O)n2[C@H]1C[C@@]12OCN3[C@@H]1N(C(=O)C31CC1)c1ccccc12 | 51 |  | > 50 | > 50
C=CC(C)(C)[C@@]12C=C(OC)C(=O)N3[C@@H](C)C(=O)N[C@]31N(OC)c1ccccc12 | 13 |  | > 50 | > 50
COc1cc(/C=C/C(=O)CC(=O)/C=C/c2ccc(O)c(OC)c2)ccc1O | 25 |  |  | 

More lines, main results first:

inhibition [3] [%] | IC50 [4] [µM] | Compound | IC50 [1] [µM] | IC50 [2] [µM]
47 |  | O=C1N[C@H]2O[C@@]3(C[C@@H]1n1c2nc2ccccc2c1=O)c1ccccc1N1C(=O)C2(CC2)N[C@H]13 | > 50 | > 50
43 |  | CC[C@H](C)[C@H]1C(=O)N2c3ccccc3[C@@]3(O)C[C@H]4C(=O)N[C@H](c5nc6ccccc6c(=O)n54)N1[C@H]23 | > 50 | > 50
83 | 12 | O=C1[C@@H]2C[C@@]34O[C@@H](c5nc6ccccc6c(=O)n52)N1CN1[C@@H]3N(C(=O)C12CC2)c1ccccc14 | > 50 | > 50
38 |  | C[C@H]1C(=O)N2c3ccccc3[C@@]3(O)C[C@H]4C(=O)N[C@H](c5nc6ccccc6c(=O)n54)N1[C@H]23 | > 50 | > 50
17 |  | O=C1N[C@@H]2c3nc4ccccc4c(=O)n3[C@H]1C[C@]1(O)c3ccccc3N3C(=O)C4(CC4)N2[C@H]31 | > 50 | > 50
64 | 20 | C[C@H]1C(=O)N2c3ccccc3[C@@]34C[C@H]5C(=O)N(CN1[C@H]23)[C@@H](O4)c1nc2ccccc2c(=O)n15 | > 50 | > 50
27 |  | C[C@@H]1N[C@@H]2N(C1=O)c1ccccc1[C@@]2(O)C[C@H]1C(=O)NCc2nc3ccccc3c(=O)n21 | > 50 | > 50
62 |  | CC[C@H](C)[C@@H]1C(=O)N2c3ccccc3[C@@]3(O)C[C@H](n4cnc5ccccc5c4=O)C(=O)N1[C@@H]23 | > 50 | > 50
